Laboratory results published in PubChem BioAssay.
Results filed as inconclusive are left out.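 How the source made its calls, unless noted: active means inhibition over a set limit, the all-compound mean plus 3 SD, in both replicate runs; inconclusive means over that limit in just one replicate run; inactive means at or under that limit in both runs.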

Key:
[1] = OD615 S. cerevisiae growth inhibition, permissive medium, pilot counter-assay, permissive growth control for S. cerevisiae lifespan shortening project (AID 705;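 active means growth inhibition above 25% in both replicates, a cutoff set 3 SD above the mean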); conditions: OD615, 24 h, at 10 µM, active compounds read high
Procedure, shortened: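 System: S. cerevisiae with engineered DeaD lifespan system / Measured by: absorbance (optical density) at 615 nm / Read-out: reduction in yeast growth (OD615) / Times: 4 h cell pre-growth, 24 h exposure at 30 °C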

[2] = Restrictive medium S. cerevisiae growth inhibition, OD615, pilot screen of yeast lifespan reduction project, restrictive growth control (AID 706;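 active means growth inhibition above a set limit, 3 SD over mean compound inhibition, in both replicates, cut at about 43% in these data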;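 further: modified DeaD lifespan yeast strain shifted to restrictive glucose medium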); conditions: OD615, 48 h, at 10 µM, active compounds read high
Procedure, shortened: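 System: Engineered S. cerevisiae DeaD strain | Buffer or medium: Glucose-based CSMM-D restrictive medium | Schedule: 4 h pre-incubation, 48 h exposure at 30 °C | Technique: Optical density at 615 nm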

[3] = viability gain of MRP-1-high H69AR cells under doxorubicin, pilot screen, MRP-1 activator project, CellTiter-Glo, duplicate (AID 807;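 active means viability increase at or above a cutoff of the median across tested compounds plus 3 SD, cut at about 8.5% in these data, passing the limit was not always enough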;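 further: compound pretreatment 18-22 h then 72 h combined with doxorubicin; 0% = doxorubicin alone and 100% = vehicle without doxorubicin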); conditions: H69AR viability with doxorubicin, CellTiter-Glo luminescence; at 10 µM; active compounds read high
[4] = growth suppression of beta-catenin knockout HCT116, pilot screen, human colon tumor cells (AID 823;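 active means cell viability at or below a set limit in both duplicate runs, the limit being the all-compound median minus 4 SD, cut at about 23% in these data, passing the limit was not always enough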;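 further: 0% = wells killed by 20 µM Hyamine and 100% = untreated DMSO cell wells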); conditions: CellTiter-Glo, 60 h, at 10 µM, active compounds read low
[5] = growth suppression of PTEN-deleted HCT116, pilot screen, cell-based, HCT116 clonal line, CellTiter-Glo (AID 824;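 active means viability at or below 27.92% in each of two runs, the all-compound median minus 4 SD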;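 further: 0% = 20 µM Hyamine control and 100% = vehicle cell control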); conditions: 60 h, at 10 µM, active compounds read low
[6] = inhibitors of the yeast RAM network, pilot screen, dse1pr::URA3 reporter, 5-FOA selection (AID 869);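 further: 0% = DMSO wells with no growth and 100% = 10 µM 1-NA-PP1 with full growth; RAM network block rescues cells from 5-FOA so hits raise OD615 growth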; conditions: S. cerevisiae dse1pr::URA3 5-FOA growth, OD615, 2 d; at 10 µM; active compounds read high; strain carries analog-sensitive mutant Cbk1 kinase
[7] = RAM signaling pathway blockade in yeast – S. cerevisiae, Pdr1DBD-CYC8 efflux-inhibited sensitized strain, primary screen (AID 1298;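 active means RAM network inhibition above 8.4% in each of two replicates, 3 SD over the compound average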;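 further: 0% = DMSO untreated cells without growth and 100% = 10 µM 1-NA-PP1 full growth; higher means more yeast growth rescued from 5-FOA killing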); conditions: S. cerevisiae cbk1-as DSE1-URA3 strain, 5-FOA growth OD615, 2 d; at 50 µM; active compounds read high

Cc1cc(C(=O)N2CCN(S(C)(=O)=O)CC2)sc1-c1ccccc1
inactive: growth inhibition [1] -7.32% | growth inhibition [2] 3.48% | viability increase [3] -2.61% | viability [4] 94.9% | viability [5] 94% | inhibition [6] 3.19% | RAM network inhibition [7] 6.22%

CCOC(=O)NC(C(F)(F)F)(C(F)(F)F)P(=O)(c1ccccc1)c1ccccc1
inactive: growth inhibition [1] -6.98% | growth inhibition [2] 4.49% | viability increase [3] -0.51% | viability [4] 95% | viability [5] 91.7% | inhibition [6] 0.93% | RAM network inhibition [7] 4.13%

CCC(=O)Nc1ccccc1C(=O)N1CCN(Cc2ccccc2)CC1
inactive: growth inhibition [1] 2.08% | growth inhibition [2] 3.03% | viability increase [3] -1.2% | viability [4] 99.8% | viability [5] 99.7% | inhibition [6] 1.6% | RAM network inhibition [7] 3.32%

O=C(CN1C(=O)c2ccccc2S1(=O)=O)NC1CC2CCC1C2 (configuration not stated)
inactive: growth inhibition [1] 0.325% | growth inhibition [2] -9.88% | viability increase [3] -1.68% | viability [4] 98.6% | viability [5] 89.9% | inhibition [6] 1.11% | RAM network inhibition [7] -0.63%

Cc1ccc(OS(=O)Nc2cccc3nccnc23)cc1 (configuration not stated)
inactive: growth inhibition [1] 1.61% | growth inhibition [2] 13.2% | viability increase [3] -4.19% | viability [4] 56.8% | viability [5] 55% | inhibition [6] 1.72% | RAM network inhibition [7] 2.2%

CCOc1ccc(S(=O)(=O)N2CCN(S(=O)(=O)c3ccc(OCC)cc3)C(C)C2)cc1 (configuration not stated)
inactive: growth inhibition [1] -7.32% | growth inhibition [2] 1.25% | viability increase [3] -5.22% | viability [4] 93% | viability [5] 93.7% | inhibition [6] 1.27% | RAM network inhibition [7] 6.32%

COc1ccc(OC)c2sc(NC(=O)C3CC3)nc12
inactive: growth inhibition [1] 1.08% | growth inhibition [2] 5.55% | viability increase [3] -3.24% | viability [4] 99.7% | viability [5] 90.3% | inhibition [6] 1.25% | RAM network inhibition [7] 6.06%

CCOC(=O)Cn1c(CN2CCc3ccccc3C2)nc2c1c(=O)n(C)c(=O)n2C
inactive: growth inhibition [1] -7.72% | growth inhibition [2] 1.89% | viability increase [3] -0.76% | viability [4] 84.5% | viability [5] 86.1% | inhibition [6] -0.39% | RAM network inhibition [7] 4.64%

CCOC(=O)c1cc2c(n(-c3ccc(C)cc3)c1=O)CCCC2=O
inactive: growth inhibition [1] -9.02% | growth inhibition [2] -16.6% | viability increase [3] -3.28% | viability [4] 99.3% | viability [5] 94.8% | inhibition [6] 0.59% | RAM network inhibition [7] 2.29%

O=C(C1CCCCN1S(=O)(=O)c1ccc(F)cc1)N1CCN(c2ccccc2F)CC1 (configuration not stated)
inactive: growth inhibition [1] -14.1% | growth inhibition [2] -8.47% | viability increase [3] -1.06% | viability [4] 80.8% | viability [5] 82.9% | inhibition [6] -0.01% | RAM network inhibition [7] 1.9%

CCn1c2ccccc2c2nnc(SCN3C(=O)c4ccccc4C3=O)nc21
inactive: growth inhibition [1] -12.1% | growth inhibition [2] -1.02% | viability increase [3] -3.94% | viability [4] 98.5% | viability [5] 100% | inhibition [6] 2.71% | RAM network inhibition [7] 5.66%

Cn1c(=O)[nH]c(=O)c2c1nc(NC1CCCCC1)n2CCO
inactive: growth inhibition [1] -16.7% | growth inhibition [2] -22.4% | viability increase [3] -2.15% | viability [4] 102% | viability [5] 97.9% | inhibition [6] 1.19% | RAM network inhibition [7] 3.67%

Oc1ccccc1-c1nnc(COc2ccccc2)o1
inactive: growth inhibition [1] -1.18% | growth inhibition [2] 14.6% | viability increase [3] -1.43% | viability [4] 72.2% | viability [5] 75.5% | inhibition [6] 1.24% | RAM network inhibition [7] 5.2%

CC(=O)N1CCc2c(sc(NC(=O)c3ccc4c(c3)OCCO4)c2C#N)C1
inactive: growth inhibition [1] -0.37% | growth inhibition [2] -8.73% | viability increase [3] -6.36% | viability [4] 35% | viability [5] 35.4% | inhibition [6] 2.62% | RAM network inhibition [7] 4.02%

CCOC(=O)Cn1c(=O)oc2cc(S(=O)(=O)N3CCC(N4CCCCC4)CC3)ccc21
inactive: growth inhibition [1] -7.51% | growth inhibition [2] -9.77% | viability increase [3] 0.75% | viability [4] 101% | viability [5] 105% | inhibition [6] 1.06% | RAM network inhibition [7] 0.21%

O=C(c1ccc(CNc2c(N3CCOCC3)c(=O)c2=O)cc1)N1CC=C(c2ccccc2)CC1
inactive: growth inhibition [1] -1.62% | growth inhibition [2] -7.31% | viability increase [3] -0.15% | viability [4] 95.3% | viability [5] 94.8% | inhibition [6] 2.02% | RAM network inhibition [7] 6.56%

CCn1cc(C(=O)Nc2ccc3c(c2)OCCO3)c2cc(OC)c(OC)cc2c1=O
inactive: growth inhibition [1] -10% | growth inhibition [2] 2.6% | viability increase [3] -6.05% | viability [4] 101% | viability [5] 88.6% | inhibition [6] 0.915% | RAM network inhibition [7] -1.36%

CN1C(=O)c2cccc(NC(=O)Cc3ccccc3)c2C1=O
inactive: growth inhibition [1] 1.68% | growth inhibition [2] 15.6% | viability increase [3] -1.47% | viability [4] 111% | viability [5] 91.1% | inhibition [6] 0.625% | RAM network inhibition [7] -0.88%

CCOC(=O)c1cccc(NC(=O)C2CCC(CNc3c(N4CCOCC4)c(=O)c3=O)CC2)c1 (configuration not stated)
inactive: growth inhibition [1] -7.33% | growth inhibition [2] -13.8% | viability increase [3] -2.63% | viability [4] 83.7% | viability [5] 82.4% | inhibition [6] 0.325% | RAM network inhibition [7] 1.31%

Cn1c(=O)c2c(nc(CN3CCOCC3)n2CCc2ccccc2)n(C)c1=O
inactive: growth inhibition [1] -8.53% | growth inhibition [2] -15.8% | viability increase [3] 3.73% | viability [4] 95% | viability [5] 94.7% | inhibition [6] 1.48% | RAM network inhibition [7] 0.56%

COCCN1Cc2cccc(C(=O)NCc3cccnc3)c2C1=O
inactive: growth inhibition [1] 3.25% | growth inhibition [2] 10.2% | viability increase [3] 0.03% | viability [4] 111% | viability [5] 101% | inhibition [6] 3.75% | RAM network inhibition [7] 0.51%

CCOc1ccccc1C1CC(c2ccc(F)cc2)Nc2nc(N)nn21 (configuration not stated)
inactive: growth inhibition [1] -2.63% | growth inhibition [2] 6.8% | viability increase [3] 1.61% | viability [4] 89.2% | viability [5] 90.1% | inhibition [6] 0.785% | RAM network inhibition [7] 2.07%

O=C(Nc1nccs1)c1cccc(S(=O)(=O)N2CCOCC2)c1
inactive: growth inhibition [1] -19.2% | growth inhibition [2] -11.8% | viability increase [3] -0.77% | viability [4] 92.8% | viability [5] 92.6% | inhibition [6] 1.83% | RAM network inhibition [7] 1.04%

Cc1ccc(S(=O)(=O)N(CC(=O)N2CCCC2)C2CCCCC2)cc1
inactive: growth inhibition [1] -1.14% | growth inhibition [2] 10.9% | viability increase [3] -1.79% | viability [4] 99% | viability [5] 95% | inhibition [6] 0.685% | RAM network inhibition [7] 2.21%

N#Cc1ccc(Oc2cccnc2)cc1C#N
inactive: growth inhibition [1] -13.5% | growth inhibition [2] -20.4% | viability increase [3] -0.76% | viability [4] 100% | viability [5] 97.5% | inhibition [6] 1.49% | RAM network inhibition [7] 2.79%

CCCC(=O)C1C(=O)CC(C)(C)C(c2cc(C)no2)C1=O (configuration not stated)
inactive: growth inhibition [1] -22.4% | growth inhibition [2] -12.9% | viability increase [3] 0.5% | viability [4] 103% | viability [5] 98.7% | inhibition [6] -0.1% | RAM network inhibition [7] -1.09%

O=C(c1ccccn1)N(CC1CCCO1)C1(C(=O)NC2CCCCC2)CCCCC1 (configuration not stated)
inactive: growth inhibition [1] -4.99% | growth inhibition [2] -10.3% | viability increase [3] -0.31% | viability [4] 85.5% | viability [5] 92.3% | inhibition [6] 1.69% | RAM network inhibition [7] -0.32%

Cc1nc2ccc(N)cc2s1
inactive: growth inhibition [1] -15.7% | growth inhibition [2] -13.4% | viability increase [3] -2.73% | viability [4] 109% | viability [5] 112% | inhibition [6] 0.07% | RAM network inhibition [7] 1.25%

CC1CCN(c2ncnc3c2cnn3-c2ccccc2)CC1
inactive: growth inhibition [1] 7.81% | growth inhibition [2] 10.9% | viability increase [3] 4.17% | viability [4] 77.8% | viability [5] 87.3% | inhibition [6] 0.495% | RAM network inhibition [7] -1.46%

COc1ccc(OCC(O)CN2CCCCC2)cc1 (configuration not stated)
inactive: growth inhibition [1] -7.21% | growth inhibition [2] -11.1% | viability increase [3] -1.52% | viability [4] 95% | viability [5] 101% | inhibition [6] 1.59% | RAM network inhibition [7] 0.52%

O=C(CNS(=O)(=O)c1cccc2nsnc12)NC1CCCCC1
inactive: growth inhibition [1] -8.49% | growth inhibition [2] -16.5% | viability increase [3] -1.47% | viability [4] 96.2% | viability [5] 92.3% | inhibition [6] 1.06% | RAM network inhibition [7] 1.3%

COc1cc(NC(=O)c2c(-c3ccccc3Cl)noc2C)c2ncccc2c1
inactive: growth inhibition [1] -15.8% | growth inhibition [2] -18.1% | viability increase [3] -0.47% | viability [4] 60.2% | viability [5] 64.3% | inhibition [6] 2.6% | RAM network inhibition [7] 7.52%

CCN(CC)C(=O)c1sc(NC(=O)c2ccoc2C)c(C(=O)OC)c1C
inactive: growth inhibition [1] -5.36% | growth inhibition [2] 5.77% | viability increase [3] -1.15% | viability [4] 83.4% | viability [5] 90.6% | inhibition [6] 1.33% | RAM network inhibition [7] 7.43%

COc1ccccc1N(CC(=O)Nc1ccccc1C)S(C)(=O)=O
inactive: growth inhibition [1] -5.63% | growth inhibition [2] -10.8% | viability increase [3] -3.72% | viability [4] 94.7% | viability [5] 95.7% | inhibition [6] 1.12% | RAM network inhibition [7] 1.62%

CC(=O)c1ccc(OCC(O)CN2CCCC(C)C2)cc1 (configuration not stated)
inactive: growth inhibition [1] 5.32% | growth inhibition [2] -4.29% | viability increase [3] -0.81% | viability [4] 99.3% | viability [5] 96.7% | inhibition [6] 1.98% | RAM network inhibition [7] 5.23%

COc1ccccc1N1CCN(C(=O)COc2ccc(C)cc2Br)CC1
inactive: growth inhibition [1] -7.34% | growth inhibition [2] -9.51% | viability increase [3] -1.4% | viability [4] 83.5% | viability [5] 72.4% | inhibition [6] -0.16% | RAM network inhibition [7] 2.61%
